Assay [1] deals with Protein cereblon/Protein FAM3C (Homo sapiens) (UniProt Q96SW2+Q92520). In words: Protac activity at CRBN/FAM3C in human BxPC-3 cells assessed as FAM3C degradation incubated for 16 hrs by proteomic analysis. Format: cell-based. An outline of the steps:
(§1)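 TMT 10plex proteomics. […] Samples (75 μg) were reduced with DTT, alkylated with 2-chloroacetamide, acetone-precipitated, trypsin-digested overnight at 37 °C and TMT-labeled for LC-MS/MS relative quantitation.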

Assay [2] addresses Signal transducer and activator of transcription 3 (Homo sapiens) (UniProt P40763). The experiment in a line: Inhibition of STAT3 phosphorylation in human BxPC-3 cells at 1 uM after 16 hrs by western blot analysis. Format: cell-based. An outline of the steps:
(§2)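 Cells were seeded in 6-well plates (BxPC-3 500 × 10^3, MIA PaCa-2 200 × 10^3 cells/well) and exposed to compound for 16 h. Lysis was at 4 °C by sonication in Tris/NaCl/Triton/SDS buffer, pH 7.4, with protease and phosphatase inhibitors. Lysates were run on SDS-PAGE, transferred to PVDF and probed for STAT3, pSTAT3 and NQO1 with GAPDH as loading control. Immunoblots were imaged on an Odyssey system.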

Assay [3] concerns the target T1, Protein cereblon/E3 ubiquitin-protein ligase ZFP91 (Homo sapiens, UniProt Q96SW2+Q96JP5). The experiment in a line: Protac activity at CRBN/ZFP91 in human BxPC-3 cells assessed as ZF91 protein degradation at 1 uM incubated for 16 hrs in presence of proteasome inhibitor carfilzomib by western blot analysis. Format: cell-based. A digest of the protocol: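 BxPC-3 cells pretreated 1 h with carfilzomib at 1 μM, then exposed 16 h. Lysates blotted for ZFP91 with GAPDH control; bands quantified by densitometry.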

Assay [4] has as its target Protein cereblon/45 kDa calcium-binding protein (Homo sapiens) (UniProt Q96SW2+Q9BRK5). In words: Protac activity at CRBN/SDF4 in human BxPC-3 cells assessed as SDF4 degradation incubated for 16 hrs by proteomic analysis. Format: cell-based. A digest of the protocol: as §1
Assay [5] addresses Signal transducer and activator of transcription 3 (Homo sapiens) (UniProt P40763). The experiment in a line: Inhibition of STAT3 phosphorylation in human MIA PaCa-2 cells at 0.5 to 1 uM after 16 hrs by western blot analysis. It is filed as cell-based. The note with it: dose 0.5-1 µM. A digest of the protocol: as §2
Assay [6] deals with T1, Protein cereblon/E3 ubiquitin-protein ligase ZFP91. In words: Protac activity at CRBN/ZFP91 in human BxPC-3 cells assessed as alteration of ZF91 protein levels at 0.5 uM incubated for 16 hrs in presence of NQO1 inhibitor dicoumarol. It is filed as cell-based. A digest of the protocol: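 BxPC-3 cells treated 16 h with or without dicoumarol; carfilzomib added 1 h before treatments. ZFP91 immunoblotted against GAPDH.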

In another assay the test system is BXPC-3. In words: Reduction in NQO1 expression in human BxPC-3 cells at 2 to 6 uM incubated for 16 hrs in presence of protein synthesis inhibitor cycloheximide by western blot analysis. The note with it: dose 2-6 µM.
Assay [7] concerns the target Protein cereblon/Endothelial differentiation-related factor 1 (Homo sapiens) (UniProt Q96SW2+O60869). In words: Protac activity at CRBN/EDF1 in human BxPC-3 cells assessed as EDF1 degradation incubated for 16 hrs by proteomic analysis. Format: cell-based. An outline of the steps:
as §1

Assay [8] deals with Protein cereblon/Dynein light chain Tctex-type 1 (Homo sapiens) (UniProt Q96SW2+P63172). In words: Protac activity at CRBN/DYNLT1 in human BxPC-3 cells assessed as DYNLT1 degradation incubated for 16 hrs by proteomic analysis. It is filed as cell-based. A digest of the protocol:
as §1

In assay [9] the target is T1, Protein cereblon/E3 ubiquitin-protein ligase ZFP91. The experiment in a line: Protac activity at CRBN/ZFP91 in human BxPC-3 cells assessed as induction of ZF91 degradation at 1 uM incubated for 16 hrs by western blot analysis. Format: cell-based. A digest of the protocol:
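BxPC-3 cells treated for 4, 16 or 24 h across a concentration series. ZFP91 immunoblotted against GAPDH; bands quantified by densitometry, DC50 calculated from dose-response curves of the densitometry.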

Assay [10] in a line: Upregulation of EPHB3 protein levels in human BxPC-3 cells incubated for 16 hrs by proteomic analysis. Format: functional. A digest of the protocol: (§3)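 BxPC-3 cells exposed 16 h in triplicate (control, PROTAC) or duplicate (other arms); lysed in RIPA at 4 °C, 75 μg protein per sample. Reduced with DTT (1 h, 55 °C), alkylated with 2-chloroacetamide, acetone-precipitated, trypsin-digested overnight at 37 °C, TMT 10plex labelled, relative quantitation by LC-tandem MS.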

The next assay deals with MIA PaCa-2. In words: Antiproliferative activity against human MIA PaCa-2 cells assessed as reduction in cell viability incubated for 3 days by MTT assay. Format: functional, cell-based. The note with it: MIA PaCa-2, 72 h. An outline of the steps: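 MTT assay. Cells were seeded at 3000–6000/well and incubated overnight, then exposed to compound or DMSO vehicle for 3 days in RPMI-1640 or DMEM with 10% FBS at 37 °C, 5% CO2. MTT (3 mg/ml) was added for 3 h at 37 °C, formazan was dissolved in DMSO and absorbance read at 570 nm. IC50 from three independent experiments, mean ± SD.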

Assay [11] can be described thus: Upregulation of GDF15 protein levels in human BxPC-3 cells incubated for 16 hrs by proteomic analysis. Format: functional. An outline of the steps: as §3
Assay [12] deals with Protein cereblon/Ubiquitin carboxyl-terminal hydrolase 8 (Homo sapiens) (UniProt P40818+Q96SW2). The experiment in a line: Protac activity at CRBN/USP8 in human BxPC-3 cells assessed as USP8 degradation incubated for 16 hrs by proteomic analysis. It is filed as cell-based. An outline of the steps:
as §3

Another assay relates to HEK293. In words: Antiproliferative activity against human HEK293 cells assessed as reduction in cell viability incubated for 24 hrs by MTT assay. Format: functional, cell-based. The note with it: HEK293, 24 h. An outline of the steps:
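HEK-293 cells were treated with compound for 24 h, in parallel with the luciferase reporter assay. Viability was read by MTT absorbance at 570 nm, and IC50 was taken from three independent experiments.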

The target in assay [13] is Protein cereblon/Anamorsin (Homo sapiens) (UniProt Q96SW2+Q6FI81). The experiment in a line: Protac activity at CRBN/CIAPIN1 in human BxPC-3 cells assessed as CIAPIN1 degradation incubated for 16 hrs by proteomic analysis. It is filed as cell-based. A digest of the protocol:
as §1

Assay [14] concerns the target Protein cereblon/Procollagen-lysine,2-oxoglutarate 5-dioxygenase 2 (Homo sapiens) (UniProt Q96SW2+O00469). The experiment in a line: Protac activity at CRBN/PLOD2 in human BxPC-3 cells assessed as PLOD2 degradation incubated for 16 hrs by proteomic analysis. Format: cell-based. An outline of the steps:
as §1

A short description of assay [15]: Upregulation of AP-1 protein levels in human BxPC-3 cells incubated for 16 hrs by proteomic analysis. Format: functional. An outline of the steps: as §3
Assay [16] in a line: Upregulation of DNAJB9 protein levels in human BxPC-3 cells incubated for 16 hrs by proteomic analysis. Format: functional. A digest of the protocol:
as §3

Assay [17] concerns the target Protein cereblon/WD repeat- and FYVE domain-containing protein 4 (Homo sapiens) (UniProt Q96SW2+Q6ZS81). The experiment in a line: Protac activity at CRBN/WDFY4 in human BxPC-3 cells assessed as WDFY4 degradation incubated for 16 hrs by proteomic analysis. It is filed as cell-based. A digest of the protocol:
as §3

The target in assay [18] is Protein cereblon/Histone-lysine N-methyltransferase PRDM16 (Homo sapiens) (UniProt Q96SW2+Q9HAZ2). In words: Protac activity at CRBN/PRDM16 in human BxPC-3 cells assessed as PRDM16 degradation incubated for 16 hrs by proteomic analysis. It is filed as cell-based. A digest of the protocol:
as §1

Each structure is given as a SMILES string. The source made the active and inactive calls. The rule behind the calls is not given here.

T1 sequence (Q96JP5 2-570 partner limits assumed): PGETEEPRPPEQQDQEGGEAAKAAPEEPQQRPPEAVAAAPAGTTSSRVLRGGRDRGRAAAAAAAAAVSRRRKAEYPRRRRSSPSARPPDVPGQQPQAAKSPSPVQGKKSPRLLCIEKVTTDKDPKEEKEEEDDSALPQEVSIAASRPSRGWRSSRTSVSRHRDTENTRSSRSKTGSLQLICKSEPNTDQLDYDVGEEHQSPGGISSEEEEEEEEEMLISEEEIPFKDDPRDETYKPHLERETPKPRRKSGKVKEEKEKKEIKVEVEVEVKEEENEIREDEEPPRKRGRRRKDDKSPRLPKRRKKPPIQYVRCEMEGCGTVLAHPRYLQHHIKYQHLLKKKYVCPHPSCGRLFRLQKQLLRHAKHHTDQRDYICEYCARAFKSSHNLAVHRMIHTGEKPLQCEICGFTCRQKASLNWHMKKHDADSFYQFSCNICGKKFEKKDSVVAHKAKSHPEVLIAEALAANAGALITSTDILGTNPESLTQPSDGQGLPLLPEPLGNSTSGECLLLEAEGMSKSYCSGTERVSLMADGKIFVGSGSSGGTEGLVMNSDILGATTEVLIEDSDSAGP
T1 sequence (Q96SW2 whole entry): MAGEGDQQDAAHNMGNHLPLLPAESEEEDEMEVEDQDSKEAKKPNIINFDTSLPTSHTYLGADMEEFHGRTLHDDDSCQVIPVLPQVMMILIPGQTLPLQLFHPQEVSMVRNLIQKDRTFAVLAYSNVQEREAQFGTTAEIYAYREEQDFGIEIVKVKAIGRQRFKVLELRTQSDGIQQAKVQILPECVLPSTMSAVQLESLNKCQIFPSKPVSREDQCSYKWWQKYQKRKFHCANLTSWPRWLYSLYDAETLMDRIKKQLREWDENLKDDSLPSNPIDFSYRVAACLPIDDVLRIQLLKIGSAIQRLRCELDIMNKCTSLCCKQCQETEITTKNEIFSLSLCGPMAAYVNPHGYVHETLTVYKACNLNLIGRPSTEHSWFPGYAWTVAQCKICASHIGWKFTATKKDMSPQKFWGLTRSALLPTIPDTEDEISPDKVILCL
Signal transducer and activator of transcription 3 (Homo sapiens), sequence (P40763 whole entry): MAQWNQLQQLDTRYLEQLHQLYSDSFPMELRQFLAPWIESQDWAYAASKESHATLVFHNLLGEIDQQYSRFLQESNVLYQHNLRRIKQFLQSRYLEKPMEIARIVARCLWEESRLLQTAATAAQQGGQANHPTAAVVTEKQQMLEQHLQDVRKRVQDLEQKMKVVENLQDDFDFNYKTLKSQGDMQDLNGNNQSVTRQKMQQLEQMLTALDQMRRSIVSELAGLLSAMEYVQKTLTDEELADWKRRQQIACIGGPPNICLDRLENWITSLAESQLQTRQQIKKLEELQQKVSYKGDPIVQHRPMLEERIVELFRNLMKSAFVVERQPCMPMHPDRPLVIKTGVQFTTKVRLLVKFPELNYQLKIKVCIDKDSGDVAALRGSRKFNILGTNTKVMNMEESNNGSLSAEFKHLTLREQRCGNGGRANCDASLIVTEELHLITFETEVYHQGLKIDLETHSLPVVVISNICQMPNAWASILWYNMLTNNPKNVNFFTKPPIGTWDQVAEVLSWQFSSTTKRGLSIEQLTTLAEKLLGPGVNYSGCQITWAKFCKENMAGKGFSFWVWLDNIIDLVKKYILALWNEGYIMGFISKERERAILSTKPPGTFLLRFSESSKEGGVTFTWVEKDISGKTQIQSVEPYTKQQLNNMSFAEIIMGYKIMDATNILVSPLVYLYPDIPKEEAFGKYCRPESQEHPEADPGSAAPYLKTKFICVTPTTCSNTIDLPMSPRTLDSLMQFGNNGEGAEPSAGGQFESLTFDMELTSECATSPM
Protein cereblon/45 kDa calcium-binding protein (Homo sapiens), sequence (Q96SW2 whole entry, looked up): as the sequence (Q96SW2 whole entry) above
Protein cereblon/45 kDa calcium-binding protein (Homo sapiens), sequence (Q9BRK5 whole entry, looked up): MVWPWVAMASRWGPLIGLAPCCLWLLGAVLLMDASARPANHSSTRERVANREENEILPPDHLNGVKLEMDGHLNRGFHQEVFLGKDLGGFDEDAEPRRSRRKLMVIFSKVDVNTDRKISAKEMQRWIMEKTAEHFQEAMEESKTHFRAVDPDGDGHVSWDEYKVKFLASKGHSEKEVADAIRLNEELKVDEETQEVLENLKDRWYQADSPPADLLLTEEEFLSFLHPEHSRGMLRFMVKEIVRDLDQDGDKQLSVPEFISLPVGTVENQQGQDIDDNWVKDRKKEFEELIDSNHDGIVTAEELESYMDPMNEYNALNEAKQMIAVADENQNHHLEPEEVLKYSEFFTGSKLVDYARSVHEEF
Protein cereblon/Histone-lysine N-methyltransferase PRDM16 (Homo sapiens), sequence (Q96SW2 whole entry, looked up): as the sequence (Q96SW2 whole entry) above
Protein cereblon/Histone-lysine N-methyltransferase PRDM16 (Homo sapiens), sequence (Q9HAZ2 whole entry, looked up): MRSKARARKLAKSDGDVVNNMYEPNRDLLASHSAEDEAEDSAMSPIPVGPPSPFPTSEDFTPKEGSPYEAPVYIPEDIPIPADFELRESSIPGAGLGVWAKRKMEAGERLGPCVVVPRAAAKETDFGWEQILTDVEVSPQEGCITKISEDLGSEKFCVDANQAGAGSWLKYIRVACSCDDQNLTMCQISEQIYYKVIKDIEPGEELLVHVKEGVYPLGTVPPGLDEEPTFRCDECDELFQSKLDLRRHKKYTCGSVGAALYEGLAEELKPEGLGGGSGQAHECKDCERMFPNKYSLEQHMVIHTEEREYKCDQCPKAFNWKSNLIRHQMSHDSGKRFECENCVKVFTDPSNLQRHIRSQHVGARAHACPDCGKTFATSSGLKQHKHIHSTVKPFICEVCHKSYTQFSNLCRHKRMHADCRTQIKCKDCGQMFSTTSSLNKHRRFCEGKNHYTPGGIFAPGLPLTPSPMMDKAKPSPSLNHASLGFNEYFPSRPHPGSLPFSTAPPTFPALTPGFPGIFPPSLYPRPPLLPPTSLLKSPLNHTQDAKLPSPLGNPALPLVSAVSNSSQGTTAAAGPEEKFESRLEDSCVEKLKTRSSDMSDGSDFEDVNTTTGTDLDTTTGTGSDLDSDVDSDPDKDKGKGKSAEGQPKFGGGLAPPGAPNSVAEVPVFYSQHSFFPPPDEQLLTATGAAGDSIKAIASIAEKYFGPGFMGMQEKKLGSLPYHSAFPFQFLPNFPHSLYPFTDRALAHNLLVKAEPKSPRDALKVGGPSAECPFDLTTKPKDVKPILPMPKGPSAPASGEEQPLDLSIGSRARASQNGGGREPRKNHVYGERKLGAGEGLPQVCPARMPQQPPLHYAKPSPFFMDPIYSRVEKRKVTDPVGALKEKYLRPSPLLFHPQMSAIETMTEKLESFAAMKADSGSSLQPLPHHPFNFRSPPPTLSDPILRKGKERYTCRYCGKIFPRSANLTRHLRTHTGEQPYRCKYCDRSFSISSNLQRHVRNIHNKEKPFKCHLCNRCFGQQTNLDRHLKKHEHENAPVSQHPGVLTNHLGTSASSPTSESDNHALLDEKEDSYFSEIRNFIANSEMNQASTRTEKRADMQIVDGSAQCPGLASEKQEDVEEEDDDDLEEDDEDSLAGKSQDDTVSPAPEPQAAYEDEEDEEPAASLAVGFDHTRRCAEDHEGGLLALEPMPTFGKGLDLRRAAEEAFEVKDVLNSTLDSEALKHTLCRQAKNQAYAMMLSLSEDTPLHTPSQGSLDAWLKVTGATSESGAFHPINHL
Protein cereblon/Dynein light chain Tctex-type 1 (Homo sapiens), sequence (P63172 whole entry, looked up): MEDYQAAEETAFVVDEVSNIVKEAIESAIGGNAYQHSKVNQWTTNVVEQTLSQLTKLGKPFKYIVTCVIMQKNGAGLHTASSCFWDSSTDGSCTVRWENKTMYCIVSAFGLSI
Protein cereblon/Dynein light chain Tctex-type 1 (Homo sapiens), sequence (Q96SW2 whole entry, looked up): as the sequence (Q96SW2 whole entry) above

Turning to `O=C1CCC(N2C(=O)c3cccc(NCCCCCC4CCN(CCNC(=O)c5cc6c(o5)C(=O)c5ccccc5C6=O)CC4)c3C2=O)C(=O)N1` (stereo unspecified), the log2FC in assay [1] is -0.73; in assay [4], -0.67; in [7], -0.82; in assay [8] it was -0.97; in assay [10], 0.65; in [11], 0.69. Further, the log2FC in assay [12] was -0.59; in assay [13] it was -0.59; in assay [14] it was -0.63; in assay [15], 1.58; in assay [16], 1.35; in [17], -0.78. The log2FC in assay [18] was -0.6. The inhibition entry in assay [2] was “Active”. Moreover, the result (in assay [3]; in [6]; in the assay on BXPC-3) was inactive. Besides, in [5], the inhibition entry was “inactive”. The result in assay [9] was Active. The IC50 is 1 µM in the assay on MIA PaCa-2 and 8.7 µM in the assay with HEK293.

Source of the values: ChEMBL document CHEMBL4706672 (J Med Chem, 2021).
